ChEMBL document CHEMBL1821590, “Novel dihydropyrimidines and its pyrazole derivatives: synthesis and pharmacological screening” (Eur J Med Chem, 2011)
Converted amounts (≈) assume the structure as drawn.

How the values were obtained:
Type in all cases: functional
[1] = tested on: Candida albicans; experiment: Antimicrobial activity against Candida albicans at 50 ug/ml by paper disc method; conditions: read-out: IZ
Outline: (§1)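 Paper disc method against A. niger and C. albicans, with compounds at 25, 50 and 100 µg/mL. Amphotericin-B as standard.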

[2] = tested on: Aspergillus niger; experiment: Antimicrobial activity against Aspergillus niger at 100 ug/ml by paper disc method; conditions: read-out: IZ; outline: as §1
[3] = Antioxidant activity assessed as hydrogen peroxide scavenging activity after 10 mins
Outline: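 H2O2 (20 mM) in PBS pH 7.4. 1 mL of sample or ascorbic acid in methanol (12.5–100 µg/mL) added to 2 mL H2O2 solution. A230 read after 10 min. % inhibition = [1 − (Vt/Vc)] × 100. Triplicate, averaged. IC50 derived from % inhibition across concentrations.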

[4] = Antioxidant activity assessed as nitric oxide radical scavenging activity after 150 mins
Outline: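 10 mM sodium nitroprusside (4 mL), PBS pH 7.4 (1 mL) and sample or ascorbic acid in DMSO (1 mL, 12.5–100 µg/mL), incubated 150 min at 25 °C. Nitrite detected with sulphanilic acid (5 min) then naphthylethylenediamine (30 min, diffused light). Read at […]. Triplicate. % inhibition = [1 − (Vt/Vc)] × 100. IC50 derived from it.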

[5] = tested on: Candida albicans; experiment: Antimicrobial activity against Candida albicans at 25 ug/ml by paper disc method; conditions: read-out: IZ; outline: as §1
[6] = tested on: Staphylococcus aureus; experiment: Antimicrobial activity against Staphylococcus aureus at 25 ug/ml by agar plate diffusion technique; conditions: read-out: IZ
Outline: (§2)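 Agar plate diffusion against E. coli, P. aeruginosa, S. aureus and B. subtilis, with compounds at 25, 50 and 100 µg/mL. Streptomycin as standard.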

[7] = tested on: Bacillus subtilis; experiment: Antimicrobial activity against Bacillus subtilis at 100 ug/ml by agar plate diffusion technique; conditions: read-out: IZ; outline: as §2
[8] = tested on: Metaphire posthuma; experiment: Anthelmintic activity against Pheretima posthuma assessed as time taken for parasite death at 0.5% w/v
Outline: (§3)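 Earthworms (Pheretima posthuma, spelled Perituma posthuma in text) exposed to test compounds at 0.1, 0.2 and 0.5% w/v. Albendazole served as standard, with an untreated control. Paralysis was recorded as the time until worms became motionless, then time to death was recorded, in minutes. Each value is the mean of three determinations with S.D.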

[9] = tested on: Aspergillus niger; experiment: Antimicrobial activity against Aspergillus niger at 25 ug/ml by paper disc method; conditions: read-out: IZ; outline: as §1
[10] = tested on: Candida albicans; experiment: Antimicrobial activity against Candida albicans at 100 ug/ml by paper disc method; conditions: read-out: IZ; outline: as §1
[11] = tested on: Staphylococcus aureus; experiment: Antimicrobial activity against Staphylococcus aureus at 100 ug/ml by agar plate diffusion technique; conditions: read-out: IZ; outline: as §2
[12] = Antioxidant activity assessed as inhibition of lipid peroxidation using egg lecithin liposomes incubated for 1 hr
Outline: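 Egg lecithin (3 mg/mL, phosphate buffer pH 7.4) sonicated 10 min to form liposomes. Sample or ascorbic acid (12.5–100 µg/mL) added. Peroxidation induced with FeCl3 and L-ascorbic acid, 1 h at 37 °C. Stopped with HCl/TCA/TBA/BHA, boiled 15 min, centrifuged, supernatant read at 532 nm. Triplicate. % inhibition vs control. IC50 derived.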

[13] = tested on: Metaphire posthuma; experiment: Anthelmintic activity against Pheretima posthuma assessed as time taken for parasite death at 0.2% w/v; outline: as §3
[14] = tested on: Aspergillus niger; experiment: Antimicrobial activity against Aspergillus niger at 50 ug/ml by paper disc method; conditions: read-out: IZ; outline: as §1
[15] = tested on: Staphylococcus aureus; experiment: Antimicrobial activity against Staphylococcus aureus at 50 ug/ml by agar plate diffusion technique; conditions: read-out: IZ; outline: as §2
[16] = tested on: Metaphire posthuma; experiment: Anthelmintic activity against Pheretima posthuma assessed as time taken for complete parasite paralysis at 0.1% w/v
Outline: (§4)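 Earthworms (Pheretima posthuma) exposed to test solutions at 0.1, 0.2 and 0.5% w/v; time in minutes to complete paralysis (worms motionless) recorded. Albendazole as standard. Mean of three determinations ± S.D.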

[17] = tested on: Metaphire posthuma; experiment: Anthelmintic activity against Pheretima posthuma assessed as time taken for complete parasite paralysis at 0.5% w/v; outline: as §4
[18] = tested on: Metaphire posthuma; experiment: Anthelmintic activity against Pheretima posthuma assessed as time taken for complete parasite paralysis at 0.2% w/v; outline: as §4
[19] = tested on: Metaphire posthuma; experiment: Anthelmintic activity against Pheretima posthuma assessed as time taken for parasite death at 0.1% w/v; outline: as §3
[20] = Antiinflammatory activity assessed as inhibition of albumin denaturation at 100 ug/ml by UV-visible spectrophotometry
Outline: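 Compounds dissolved in minimal DMF, diluted in PBS pH 7.4 (final DMF <2.5%). 1 mL test solution (100 µg/mL) plus 1 mL 1% albumin in PBS, 15 min at 27 ± 1 °C, then heated 10 min at 60 ± 1 °C. After cooling, turbidity read at 660 nm. % inhibition = [(Vt/Vc) − 1] × 100 against a no-drug control. Triplicate, averaged. Diclofenac standard.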

[21] = tested on: Bacillus subtilis; experiment: Antimicrobial activity against Bacillus subtilis at 25 ug/ml by agar plate diffusion technique; conditions: read-out: IZ; outline: as §2
[22] = tested on: Bacillus subtilis; experiment: Antimicrobial activity against Bacillus subtilis at 50 ug/ml by agar plate diffusion technique; conditions: read-out: IZ; outline: as §2
[23] = Antioxidant activity assessed as potassium ferricyanide ion reducing power after 20 mins
Outline: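 Oyaizu method. Samples or ascorbic acid in DMF (12.5–100 µg/mL) mixed with 0.2 M phosphate buffer pH 6.6 and 1% potassium ferricyanide, 20 min at 50 °C. 10% TCA added, centrifuged. Supernatant mixed with water and 0.1% FeCl3, read at 700 nm. % = [(Vt/Vc) − 1] × 100. IC50 derived.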

[24] = tested on: Pseudomonas aeruginosa; experiment: Antimicrobial activity against Pseudomonas aeruginosa at 50 ug/ml by agar plate diffusion technique; conditions: read-out: IZ; outline: as §2
[25] = tested on: Pseudomonas aeruginosa; experiment: Antimicrobial activity against Pseudomonas aeruginosa at 25 ug/ml by agar plate diffusion technique; conditions: read-out: IZ; outline: as §2
[26] = tested on: Escherichia coli; experiment: Antimicrobial activity against Escherichia coli at 100 ug/ml by agar plate diffusion technique; conditions: read-out: IZ; outline: as §2
[27] = tested on: Pseudomonas aeruginosa; experiment: Antimicrobial activity against Pseudomonas aeruginosa at 100 ug/ml by agar plate diffusion technique; conditions: read-out: IZ; outline: as §2
[28] = tested on: Escherichia coli; experiment: Antimicrobial activity against Escherichia coli at 25 ug/ml by agar plate diffusion technique; conditions: read-out: IZ; outline: as §2
[29] = tested on: Escherichia coli; experiment: Antimicrobial activity against Escherichia coli at 50 ug/ml by agar plate diffusion technique; conditions: read-out: IZ; outline: as §2

| Compound | zone of inhibition at 50 µg/mL [1] [mm] | zone of inhibition at 100 µg/mL [2] [mm] | IC50 [3] [µg/mL] | IC50 [4] [µg/mL] | zone of inhibition at 25 µg/mL [5] [mm] | zone of inhibition at 100 µg/mL [7] [mm] | Time [8] [min] | zone of inhibition at 25 µg/mL [9] [mm] | zone of inhibition at 100 µg/mL [10] [mm] | IC50 [12] [µg/mL] | Time [13] [min] | zone of inhibition at 50 µg/mL [14] [mm] | Time [16] [min] | Time [17] [min] | Time [18] [min] | Time [19] [min] | inhibition [20] [%] | zone of inhibition at 25 µg/mL [21] [mm] | zone of inhibition at 50 µg/mL [22] [mm] | IC50 [23] [µg/mL] | also measured |
| --- | --- | --- | --- | --- | --- | --- | --- | --- | --- | --- | --- | --- | --- | --- | --- | --- | --- | --- | --- | --- | --- |
| Cn1c(NN)nc(-c2ccco2)c(C#N)c1=O | 10.2 | 17.6 | 58 (≈ 251 µM) | 65 (≈ 281 µM) | 8.26 | 14.2 | 50.98 | 9.82 | 16 | 78 (≈ 337 µM) | 57.48 | 10.1 | 43.73 | 37.52 | 40.73 | 61.58 | 36.6 | 10.8 | 13.3 | 64 (≈ 277 µM) | zone of inhibition at 25 µg/mL [6]: 8.02 mm; zone of inhibition at 100 µg/mL [11]: 12.2 mm; zone of inhibition at 50 µg/mL [15]: 10.5 mm |
| C[C@@H]1[C@H](O)[C@@H](C)/C=C/C=C/C=C/C=C/C=C/C=C/C=C/[C@H](O[C@@H]2O[C@H](C)[C@@H](O)[C@H](N)[C@@H]2O)C[C@@H]2O[C@](O)(C[C@@H](O)C[C@@H](O)[C@H](O)CC[C@@H](O)C[C@@H](O)CC(=O)O[C@H]1C)C[C@H](O)[C@H]2C(=O)O [AMPHOTERICIN B] | 15.3 | 26.1 |  |  | 12.9 |  |  | 14.9 | 23.1 |  |  | 17.1 |  |  |  |  |  |  |  |  |  |
| Cn1c(NN)nc(-c2cccs2)c(C#N)c1=O | 13.8 | 15.9 | 53 (≈ 214 µM) | 63 (≈ 255 µM) | 10.7 | 15.4 | 40.3 | 10.2 | 15.9 | 68 (≈ 275 µM) | 44.42 | 12.8 | 32.35 | 26.13 | 29.13 | 58.24 | 36.4 | 9.27 | 10.1 | 61 (≈ 247 µM) | zone of inhibition at 25 µg/mL [6]: 9.12 mm; zone of inhibition at 100 µg/mL [11]: 13.4 mm; zone of inhibition at 50 µg/mL [15]: 10.6 mm |
| O=C1O[C@H]([C@@H](O)CO)C(O)=C1O [ASCORBIC ACID] |  |  | 33 (≈ 187 µM) | 47 (≈ 267 µM) |  |  |  |  |  | 26 (≈ 148 µM) |  |  |  |  |  |  |  |  |  | 31 (≈ 176 µM) |  |
| Cn1c(NN)nc(-c2cccc(O)c2O)c(C#N)c1=O | 13.8 | 15 | 29 (≈ 106 µM) | 44 (≈ 161 µM) | 9.35 | 22.1 | 60.27 | 7.06 | 18.7 | 31 (≈ 113 µM) | 63.98 | 8.44 | 52.22 | 45.65 | 48.56 | 66.22 | 28.8 | 11.5 | 14.5 | 34 (≈ 124 µM) | zone of inhibition at 50 µg/mL [24]: 10.1 mm; zone of inhibition at 25 µg/mL [25]: 8.1 mm; zone of inhibition at 100 µg/mL [26]: 10.2 mm; zone of inhibition at 100 µg/mL [27]: 12.9 mm; zone of inhibition at 25 µg/mL [28]: 8.72 mm; zone of inhibition at 50 µg/mL [29]: 8.16 mm |
